Experimental findings from ChEMBL document CHEMBL4177578, “Synthesis, pharmacological activities and molecular docking studies of pyrazolyltriazoles as anti-bacterial and anti-inflammatory agents” (Bioorg Med Chem, 2017) are described below.

Calls of active or inactive are those of the source. The calls are words filed in the database; no cut-off is given here.

What all share (type): functional
Assay [1] relates to Micrococcus luteus. The assay can be described thus: Antimicrobial activity against Micrococcus luteus at 1 mg/ml incubated for 20 to 30 mins followed by incubation for 24 hrs at 37 degC by agar plate method. A digest of the protocol: (§1)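 Agar well diffusion on nutrient agar. Plates swabbed with 60 µL inoculum; 8 mm wells loaded with 100 µL of compound at 1.0 mg/mL. Held 20–30 min at 4 °C for diffusion, then 24 h at 37 °C. Inhibition zone diameter read in mm. Triplicate.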

For assay [2], the system named is Staphylococcus aureus. The assay can be described thus: Antimicrobial activity against Staphylococcus aureus at 1 mg/ml incubated for 20 to 30 mins followed by incubation for 24 hrs at 37 degC by agar plate method. An outline of the steps: as §1
The subject of assay [3] is Salmonella typhi. The assay can be described thus: Antimicrobial activity against Salmonella typhi at 1 mg/ml incubated for 20 to 30 mins followed by incubation for 24 hrs at 37 degC by agar plate method. The following applies: Salmonella enterica subsp. enterica serovar Typhi. A digest of the protocol: (§2)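 Agar well diffusion on nutrient agar. Plates swabbed with 60 µL inoculum, 8 mm wells loaded with 100 µL sample at 1.0 mg/mL, streptomycin standard and control in separate wells. Plates held 20–30 min at 4 °C for diffusion, then 24 h at 37 °C. Zone diameter read in mm; triplicate.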

For assay [4], the system named is Salmonella paratyphi. The assay can be described thus: Antimicrobial activity against Salmonella paratyphi at 1 mg/ml incubated for 20 to 30 mins followed by incubation for 24 hrs at 37 degC by agar plate method. The settings on record: Salmonella enterica subsp. enterica serovar Paratyphi A. An outline of the steps:
as §2

The test system of assay [5] is Micrococcus luteus. Briefly: Antimicrobial activity against Micrococcus luteus incubated for 12 to 16 hrs by tube dilution method. An outline of the steps: (§3)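 Tube dilution, serial from 500 to 1.9 µg/mL, plus drug-free control tube. Each tube inoculated with 1 mL culture at OD 0.2, incubated 37 °C for 12–16 h. MIC is the lowest concentration with no growth by turbidity. MBC is found by plating each tube on nutrient agar: the lowest concentration at which all cells are killed.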

For assay [6], the system named is Micrococcus luteus. The assay can be described thus: Antimicrobial activity against Micrococcus luteus incubated for 12 to 16 hrs followed by plating in nutrient agar by tube dilution method. A digest of the protocol:
as §3

Assay [7] has as its system Salmonella typhi. Briefly: Antimicrobial activity against Salmonella typhi incubated for 12 to 16 hrs by tube dilution method. The settings on record: Salmonella enterica subsp. enterica serovar Typhi. A digest of the protocol: (§4)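 Broth tube dilution, two-fold serial dilutions from 500 to 1.9 µg/mL plus a drug-free control tube. Each tube inoculated with 1 mL culture at OD 0.2 (~McFarland standard), 37 °C for 12-16 h. Turbidity compared with the control tube. MIC is the lowest concentration giving complete growth inhibition.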

Assay [8] concerns Salmonella typhi. Briefly: Antimicrobial activity against Salmonella typhi incubated for 12 to 16 hrs followed by plating in nutrient agar by tube dilution method. The settings on record: Salmonella enterica subsp. enterica serovar Typhi. An outline of the steps:
(§5)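 After 12-16 h at 37 °C in tube dilution (500 to 1.9 µg/mL; 1 mL inoculum at OD 0.2), the culture from each tube was plated on nutrient agar. MBC is the concentration at which cells are completely killed.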

In assay [9] the test system is Salmonella paratyphi. Briefly: Antimicrobial activity against Salmonella paratyphi incubated for 12 to 16 hrs by tube dilution method. The settings on record: Salmonella enterica subsp. enterica serovar Paratyphi A. An outline of the steps: as §4
For assay [10], the system named is Salmonella paratyphi. Briefly: Antimicrobial activity against Salmonella paratyphi incubated for 12 to 16 hrs followed by plating in nutrient agar by tube dilution method. The settings on record: Salmonella enterica subsp. enterica serovar Paratyphi A. A digest of the protocol: as §5
Assay [11] in a line: Anti-inflammatory activity at 50 ug/ml using bovine serum albumin and egg albumin proteins incubated at 37 degC for 20 mins and then heated to 95 degC for 20 mins by UV-visible Spectrophotometry based protein denaturation method. A digest of the protocol: (§6)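 Albumin (bovine serum or egg) at 1% in 50 mM sodium phosphate buffer pH 6.4. Mixture is 0.1 ml test sample (1 mg/ml) plus 0.2 ml albumin, made to 5 ml with buffer. Held 37 °C for 20 min, then 95 °C for 20 min. Cooled to room temperature, turbidity read at 660 nm. % inhibition = (Abs control − Abs sample)/Abs control × 100. Triplicate, averaged.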

Assay [12] can be described thus: Anti-inflammatory activity at 100 ug/ml using bovine serum albumin and egg albumin proteins incubated at 37 degC for 20 mins and then heated to 95 degC for 20 mins by UV-visible Spectrophotometry based protein denaturation method. An outline of the steps:
as §6

A short description of assay [13]: Anti-inflammatory activity using bovine serum albumin and egg albumin proteins incubated at 37 degC for 20 mins and then heated to 95 degC for 20 mins by UV-visible Spectrophotometry based protein denaturation method. A digest of the protocol: as §6

As for `CN(C)c1ccc(-c2cn(Cc3cn(-c4ccccc4)nc3-c3ccccc3)nn2)cc1`, the “diameter of the inhibition zone (DIZ)” value in assay [1], in assay [2], in assay [3] and in assay [4] was “inactive” in each case. Also, the MIC result in assay [5], in [7] and in assay [9] was “inactive” in each case. The MBC entry in [6], in assay [8] and in assay [10] was “inactive” each time. Further, the inhibition entry in [11] and in assay [12] was “inactive” throughout. Further, the IC50 result in assay [13] is given as “Not Active”.

For `CCOC(=O)c1nnn(Cc2cn(-c3ccccc3)nc2-c2ccc(C)cc2)c1C(=O)OCC`, the “diameter of the inhibition zone (DIZ)” value in assay [1], in assay [2], in assay [3] and in assay [4] was “inactive” throughout. Besides, the MIC result in [5], in assay [7] and in assay [9] was “inactive” in each case. Moreover, the MBC result in assay [6], in assay [8] and in assay [10] was “inactive” each time. For the same compound, the inhibition entry in assay [11] and in assay [12] was “inactive” throughout. In assay [13], the IC50 entry was “Not Active”.

Regarding `Fc1ccc(-c2cn(Cc3cn(-c4ccccc4)nc3-c3ccccc3)nn2)cc1`, the “diameter of the inhibition zone (DIZ)” value in assay [1], in assay [2], in assay [3] and in assay [4] was “inactive” each time. For the same compound, the MIC entry in assay [5], in assay [7] and in assay [9] was “inactive” each time. In addition, the MBC entry in assay [6], in assay [8] and in assay [10] was “inactive” each time. The inhibition result in assay [11] and in assay [12] was “inactive” throughout. The IC50 entry in assay [13] is “Not Active”.

With `CCOC(=O)c1nnn(Cc2cn(-c3ccccc3)nc2-c2ccc(Cl)cc2)c1C(=O)OCC`, the “diameter of the inhibition zone (DIZ)” value in [1], in assay [2], in assay [3] and in assay [4] was “inactive” in each case. The MIC result in assay [5], in assay [7] and in [9] was “inactive” throughout. The MBC result in [6], in [8] and in assay [10] was “inactive” throughout. The inhibition result in assay [11] and in assay [12] was “inactive” in each case. Further, the IC50 entry in assay [13] is reported as “Not Active”.

Regarding `[N-]=[N+]=NCc1cn(-c2ccc(Cl)cc2)nc1-c1ccccc1`, the “diameter of the inhibition zone (DIZ)” value in [1], in [2], in assay [3] and in [4] was “inactive” in each case. Also, the MIC entry in assay [5], in assay [7] and in assay [9] was “inactive” throughout. For the same compound, the MBC entry in assay [6], in assay [8] and in assay [10] was “inactive” in each case. Further, the inhibition entry in assay [11] and in assay [12] was “inactive” throughout. Besides, the IC50 result in assay [13] was “Not Active”.

`COC(=O)c1nnn(Cc2cn(-c3ccccc3)nc2-c2ccc(C)cc2)c1C(=O)OC`: the “diameter of the inhibition zone (DIZ)” value in assay [1], in [2], in assay [3] and in assay [4] was “inactive” each time. The MIC result in assay [5], in assay [7] and in assay [9] was “inactive” in each case. Further, the MBC result in assay [6], in [8] and in assay [10] was “inactive” in each case. In addition, the inhibition entry in assay [11] and in [12] was “inactive” throughout. Further, the IC50 entry in [13] was “Not Active”.

In the case of `Clc1ccc(-c2cn(Cc3cn(-c4ccccc4)nc3-c3ccccc3)nn2)cc1`, the “diameter of the inhibition zone (DIZ)” value in [1], in [2], in [3] and in [4] was “inactive” in each case. The MIC entry in assay [5], in assay [7] and in assay [9] was “inactive” each time. For the same compound, the MBC result in assay [6], in assay [8] and in assay [10] was “inactive” each time. Further, the inhibition entry in assay [11] and in assay [12] was “inactive” in each case. In [13], the IC50 result is “Not Active”.

With `COC(=O)c1nnn(Cc2cn(-c3ccc(Cl)cc3)nc2-c2ccccc2)c1C(=O)OC`, the “diameter of the inhibition zone (DIZ)” value in assay [1], in assay [2], in [3] and in [4] was “inactive” throughout. Further, the MIC entry in assay [5], in assay [7] and in [9] was “inactive” throughout. Also, the MBC result in assay [6], in [8] and in assay [10] was “inactive” in each case. Further, the inhibition result in assay [11] and in [12] was “inactive” each time. The IC50 entry in [13] is on record as “Not Active”.

For the compound `CCOC(=O)c1nnn(Cc2cn(-c3ccccc3)nc2-c2ccc(OC)cc2)c1C(=O)OCC`, the “diameter of the inhibition zone (DIZ)” value in [1], in assay [2], in [3] and in assay [4] was “inactive” throughout. Besides, the MIC entry in assay [5], in assay [7] and in assay [9] was “inactive” throughout. Also, the MBC result in assay [6], in [8] and in assay [10] was “inactive” throughout. The inhibition entry in [11] and in assay [12] was “inactive” each time. Besides, the IC50 result in [13] is on record as “Not Active”.

On to `COc1ccc(-c2nn(-c3ccccc3)cc2CN=[N+]=[N-])cc1`, for which the “diameter of the inhibition zone (DIZ)” value in assay [1], in assay [2], in assay [3] and in [4] was “inactive” throughout. The MIC entry in assay [5], in assay [7] and in assay [9] was “inactive” in each case. In addition, the MBC entry in [6], in assay [8] and in [10] was “inactive” in each case. Also, the inhibition result in assay [11] and in [12] was “inactive” in each case. Moreover, in [13], the IC50 result is recorded as “Not Active”.

Take `Cc1ccc(-c2nn(-c3ccccc3)cc2CN=[N+]=[N-])cc1`: the “diameter of the inhibition zone (DIZ)” value in assay [1], in [2], in assay [3] and in assay [4] was “inactive” in each case. Moreover, the MIC entry in assay [5], in assay [7] and in [9] was “inactive” throughout. Moreover, the MBC entry in [6], in [8] and in [10] was “inactive” in each case. For the same compound, the inhibition entry in assay [11] and in [12] was “inactive” in each case. Moreover, in [13], the IC50 result is listed as “Not Active”.
